Data: article PMC6684861 (Traffic (Copenhagen, Denmark), 2018)
Primed or numbered codes have the meaning given here. No end group written: not given here. FITC′ = fluorescein isothiocyanate label

Assays:
U2OS cells [1] = details: compared with pol λ in U2OS cells; ref [24]; cited from earlier work
Impα = details: ref [24]; cited from earlier work
ImpαΔIBB = ImpαΔIBB (Mus musculus, UniProt P52293); experiment: X-ray crystallography of ImpαΔIBB-NLS peptide complexes; type: binding, murine; details: estimated from electron density
Summary of the method: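 ImpαΔIBB (15 mg/ml in 20 mM Tris pH 7.8, 125 mM NaCl, 5 mM DTT) was mixed with test NLS peptide at 1.25:1 molar excess. Crystals were grown by hanging-drop vapor diffusion. For two complexes the mother liquor was 0.7 or 0.8 M sodium citrate with 0.1 M HEPES pH 7.0. Rfree used 5% of reflections excluded from refinement. Geometry was checked with MolProbity.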

U2OS cells [2] = experiment: Nuclear/cytosolic ratio of pol X-GFP adducts in transfected U2OS cells; type: cell-based, human; details: among the four mammalian enzymes, in the cell-types investigated
Summary of the method: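 U2OS cells in RPMI 1640 with 10% FBS (37 °C, 5% CO2) were seeded at 10,000 cells/chamber. They were transfected (Lipofectamine 2000, 1:4 DNA:reagent) with wild-type or NLS-mutant polymerase-GFP plasmids, then fixed at 24 h (3.7% formaldehyde), permeabilized and stained with CellMask and a nuclear stain. Confocal GFP intensity was measured in nuclear and cytoplasmic ROIs of ≥30 cells/construct. Ratios were averaged with ±2 SD outliers removed, then analysed by ANOVA/Tukey.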

| Substance | nuclear/cytosolic ratio of pol β (U2OS cells [1]) | binding affinity of NLS for the minor binding pocket of Impα (Impα) | occupancy of the minor binding pocket (ImpαΔIBB) | extent of nuclear localization, in words (U2OS cells [2]) |
| --- | --- | --- | --- | --- |
| DNA polymerase β [pol β] | ~ 3 | highly selective binding affinity for the minor binding pocket of Impα |  |  |
| pol λ NLS: bipartite N-terminal NLS of pol λ (KAFPKRQKIHADASSKVLAKIPRREEGK-{FITC′}) |  |  | ~ 70% | greatest extent of nuclear localization |
